Here are results for 3 molecules from ChEMBL document CHEMBL3822380, “Simple avarone mimetics as selective agents against multidrug resistant cancer cells” (Eur J Med Chem, 2016).

Converted amounts (≈) assume the structure as drawn.

The subject of data set [1] is NCI-H460. Put plainly: Cytotoxicity against multidrug resistant human NCI-H460 cells after 72 hrs by MTT assay. In kind it is functional, cell-based. The following applies: NCI-H460, 72 h. The method in brief: (§1)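 Seeding in 96-well plates at 1000 (NCI-H460), 2000 (NCI-H460/R) or 4000 (HaCaT) cells/well, treated after 24 h for 72 h. MTT at 0.4 mg/mL final, 4 h at 37 °C. Formazan dissolved in DMSO, absorbance read at 540 nm. Inhibition % = (1 − A treated/A untreated)×100. IC30 and IC50 obtained by linear regression.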
(Tetrazolium assays rely on reduction of a dye to a coloured formazan, in cell work by metabolically active cells.)

Data set [2] deals with Saccharomyces cerevisiae. Nature of the data set: Antifungal activity against Saccharomyces cerevisiae ATCC 9763 by broth microdilution method. In kind it is functional. The procedure, abridged: (§2)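 Broth microdilution per NCCLS. Compounds dissolved in DMSO as 10 mg/mL stock, diluted in Mueller Hinton broth (bacteria) or Sabouraud dextrose broth (fungi). Amikacin served as the positive control for bacteria and nystatin for fungi.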

Data set [3] relates to Staphylococcus aureus. Nature of the data set: Antibacterial activity against Staphylococcus aureus ATCC 6538 by broth microdilution method. In kind it is functional. The procedure, abridged: as §2
On the technique in general: In broth dilution the organism is exposed to a series of concentrations in liquid medium.

For data set [4], the system named is Micrococcus luteus. Nature of the data set: Antibacterial activity against Micrococcus luteus ATCC 10240 by broth microdilution method. The data set is classed as functional. The method in brief:
as §2

Data set [5] has as its system Aspergillus brasiliensis. Put plainly: Antifungal activity against Aspergillus brasiliensis ATCC 16404 by broth microdilution method. The data set is classed as functional. The method in brief:
as §2

Data set [6] concerns HaCaT. Nature of the data set: Cytotoxicity against human HaCaT cells after 72 hrs by MTT assay. The data set is classed as cell-based. Particulars: for IC50: Homo sapiens, HaCaT; for IC30: human, hacat. The method in brief:
as §1

Data set [7] deals with NCI-H460. Nature of the data set: Selectivity ratio of IC30/IC50 for human NCI-H460 cells to IC30/IC50 for multidrug resistant human NCI-H460 cells. The data set is classed as functional. The procedure, abridged:
(§3)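 Fold threshold of 1.5 used to call selectivity to cancer cells, resistance, or selectivity to MDR cells.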

In data set [8] the test system is NCI-H460. Put plainly: Cytotoxicity against human NCI-H460 cells after 72 hrs by MTT assay. The data set is classed as functional, cell-based. The following applies: NCI-H460, 72 h. The method in brief:
as §1

The subject of data set [9] is Escherichia coli. Nature of the data set: Antibacterial activity against Escherichia coli ATCC 25922 by broth microdilution method. The data set is classed as functional. The method in brief:
as §2

The subject of data set [10] is Pseudomonas aeruginosa. Put plainly: Antibacterial activity against Pseudomonas aeruginosa ATCC 9027 by broth microdilution method. In kind it is functional. The procedure, abridged:
as §2

For data set [11], the system named is Candida albicans. Nature of the data set: Antifungal activity against Candida albicans ATCC 10231 by broth microdilution method. In kind it is functional. The method in brief: as §2
Data set [12] concerns Bacillus spizizenii. Put plainly: Antibacterial activity against Bacillus subtilis ATCC 6633 by broth microdilution method. The data set is classed as functional. The method in brief: as §2
A short description of data set [13]: Selectivity ratio of IC30/IC50 for human HaCaT cells to IC30/IC50 for human NCI-H460 cells. In kind it is ADME, cell-based. Particulars: HaCaT cells versus NCI-H460 cells. The procedure, abridged: as §3
The test system of data set [14] is Salmonella enteritidis. Put plainly: Antibacterial activity against Salmonella enterica subsp. enterica serovar Enteritidis ATCC 13076 by broth microdilution method. In kind it is functional. The procedure, abridged: as §2
Data set [15] in a line: Selectivity ratio of IC30/IC50 for human HaCaT cells to IC30/IC50 for multidrug resistant human NCI-H460 cells. The data set is classed as ADME, cell-based. Particulars: HaCaT cells versus multidrug resistant NCI-H460 cells. The method in brief: as §3
For data set [16], the system named is Micrococcus luteus. Nature of the data set: Antibacterial activity against Micrococcus luteus ATCC 4698 by broth microdilution method. In kind it is functional. Particulars: NCTC 2665. The procedure, abridged: as §2
Data set [17] relates to Clostridium sporogenes. Nature of the data set: Antibacterial activity against Clostridium sporogenes ATCC 19404 by broth microdilution method. In kind it is functional. The method in brief:
as §2

In data set [18] the test system is Kocuria rhizophila. Nature of the data set: Antibacterial activity against Kocuria rhizophila ATCC 9341 by broth microdilution method. The data set is classed as functional. The following applies: DC2201. The procedure, abridged: as §2
Data set [19] deals with Proteus hauseri. Nature of the data set: Antibacterial activity against Proteus hauseri ATCC 13315 by broth microdilution method. The data set is classed as functional. The method in brief: as §2

In general, IC30 refers to the point of the concentration-response curve where the effect stands at 30%. The term IC50 denotes the point on the concentration scale where inhibition reaches its midpoint. The MIC is the smallest concentration in the dilution series that meets the test's criterion for growth inhibition. Take `CC(C)(C)C1=CC(=O)C=C(NCc2ccccc2)C1=O`: the IC30 in data set [1] was found to be 3 µM; in data set [6], 12 µM; in data set [8], 5 µM. Moreover, the IC50 in data set [1] was found to be 10 µM; in [6], 21 µM; in [8] it was 14 µM. For the same molecule, the MIC in data set [2] stood at 2320 µM (≈ 626 µg/mL); in data set [3], 9 µM (≈ 2.42 µg/mL); in data set [4], 9 µM (≈ 2.42 µg/mL); in [5], 2320 µM (≈ 626 µg/mL); in data set [9], 9 µM (≈ 2.42 µg/mL); in data set [10] it was 2320 µM (≈ 626 µg/mL). The MIC in data set [11] came out at 2320 µM (≈ 626 µg/mL); in data set [12], 2320 µM (≈ 626 µg/mL); in data set [14] it was 4650 µM (≈ 1250 µg/mL); in [16] it was 4650 µM (≈ 1250 µg/mL); in data set [17] it was 2320 µM (≈ 626 µg/mL). For the same molecule, the selectivity ratio entry in data set [7] was “<=1.5”; in data set [13], no more than 1.5; in [15], no more than 1.5.
Consider `CCCCNC1=CC(=O)C=C(C[C@]2(C)[C@@H](C)CC[C@]3(C)C(C)=CCC[C@@H]23)C1=O`, for which the IC30 worked out at 3 µM in data set [1], 11 µM in data set [6] and 9 µM in data set [8]. In addition, the IC50 was 6 µM in data set [1], 16 µM in data set [6] and 16 µM in [8]. Besides, the selectivity ratio result in data set [7] was “<=1.5”.
For the molecule `CC(C)(C)C1=CC(=O)C(NCc2ccccc2)=CC1=O`, the figures for the IC30 in [1], in data set [6] and in data set [8] were 5 µM, 12 µM and 13 µM, respectively. Moreover, the IC50 turned out to be 15 µM in [1], 28 µM in data set [6] and 19 µM in data set [8]. For the same molecule, the MIC worked out at 72 µM (≈ 19.4 µg/mL) in data set [3]; 18 µM (≈ 4.85 µg/mL) in data set [4]; 36 µM (≈ 9.7 µg/mL) in data set [9]; 4650 µM (≈ 1250 µg/mL) in data set [10]; 4650 µM (≈ 1250 µg/mL) in [12]; 4650 µM (≈ 1250 µg/mL) in data set [18]. The MIC in data set [19] came to 2320 µM (≈ 626 µg/mL); in data set [14], 4650 µM (≈ 1250 µg/mL); in [16], 2320 µM (≈ 626 µg/mL); in data set [17], 2320 µM (≈ 626 µg/mL). In addition, the selectivity ratio entry in [7] is “<=1.5”; in [13], no more than 1.5; in data set [15] it was no more than 1.5.
